ChEMBL document CHEMBL4000160, “Wasabisides A-E, Lignan Glycosides from the Roots of Wasabia japonica” (J Nat Prod, 2016)

How the values were obtained:
[1] = system: C6; test: Induction of nerve growth factor secretion in rat C6 cells at 20 uM after 24 hrs by ELISA relative to control; type: functional
Method in brief: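 C6 glioma cells (Korean Cell Line Bank) seeded 1 × 10^5 cells/well; after 24 h switched to serum-free DMEM with 20 μM compound for 24 h. NGF in conditioned medium quantified by ELISA, given as % of untreated control (100%). 6-Shogaol positive control; mean ± SD of three independent experiments.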

[2] = Cytotoxicity against rat C6 cells assessed as cell viability at 20 uM by MTT assay relative to control; type: cell-based; settings: read-out: Activity
Method in brief: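 C6 glioma cells seeded 1 × 10^5 cells/well, treated 24 h later in serum-free DMEM with 20 μM compound for 24 h; viability by MTT assay, expressed as % of untreated control. Mean ± SD of three independent experiments.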

[3] = system: BV-2; test: Antineuroinflammatory activity in mouse BV2 cells assessed as inhibition of LPS-induced nitric oxide production after 24 hrs by Griess assay; type: functional, cell-based; settings: BV-2, 24 h
Method in brief: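 BV2 microglia seeded at 4 × 10^4 cells/well, exposed with or without graded compound concentrations, stimulated with LPS 100 ng/mL for 24 h. Nitrite in medium measured by mixing supernatant 1:1 with Griess reagent (0.1% N-1-naphthylethylenediamine, 1% sulfanilamide, 5% phosphoric acid), absorbance read at 570 nm after 10 min against sodium nitrite standard curve. NG-monomethyl-L-arginine positive control.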

[4] = system: BT-549; test: Cytotoxicity against human BT549 cells after 48 hrs by SRB assay; type: functional, cell-based; settings: BT-549, 48 h
Method in brief: (§1)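 Human tumor lines from ATCC, maintained at Korea Research Institute of Chemical Technology; cytotoxicity determined by sulforhodamine B (SRB) method, reported as IC50.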

[5] = system: A549; test: Cytotoxicity against human A549 cells after 48 hrs by SRB assay; type: functional, cell-based; settings: A549, 48 h; method in brief: as §1
[6] = system: SK-OV-3; test: Cytotoxicity against human SKOV3 cells after 48 hrs by SRB assay; type: functional, cell-based; settings: SK-OV-3, 48 h; method in brief: as §1
[7] = system: SK-MEL-2; test: Cytotoxicity against human SK-MEL-2 cells after 48 hrs by SRB assay; type: functional, cell-based; settings: SK-MEL-2, 48 h; method in brief: as §1

| IC50 [3] [µM] | SMILES | Activity [1] [%] | viability at 20 µM [2] [%] | IC50 [4] [µM] | IC50 [5] [µM] | IC50 [6] [µM] | IC50 [7] [µM] |
| --- | --- | --- | --- | --- | --- | --- | --- |
| > 50 | COc1cc(C[C@@H]2C(=O)OC[C@H]2[C@@H](O)c2cc(OC)c(O[C@@H]3O[C@H](CO)[C@@H](O)[C@H](O)[C@H]3O)c(OC)c2)ccc1O | 99.4 | 102 | > 10 | > 10 | > 10 | > 10 |
| > 50 | COc1cc(C[C@@H]2C(=O)OC[C@H]2[C@@H](O[C@@H]2O[C@H](CO)[C@@H](O)[C@H](O)[C@H]2O)c2ccc(O)c(OC)c2)ccc1O | 150.7 | 100 | > 10 | > 10 | > 10 | > 10 |
| > 50 | O=C(O)c1ccccc1 [BENZOIC ACID] | 114.5 | 96.4 | > 10 | > 10 | > 10 | > 10 |
| > 50 | COc1cc(C(=O)O)cc(OC)c1O [SYRINGIC ACID] | 125.5 | 95.9 | > 10 | > 10 | > 10 | > 10 |
| 17.6 | CNC(=N)NCCC[C@H](N)C(=O)O [TILARGININE] | – | – | – | – | – | – |

More lines, now with the values behind:

| SMILES | IC50 [3] [µM] | Activity [1] [%] | viability at 20 µM [2] [%] | IC50 [4] [µM] | IC50 [5] [µM] | IC50 [6] [µM] | IC50 [7] [µM] |
| --- | --- | --- | --- | --- | --- | --- | --- |
| COc1cc(C[C@@H]2C(=O)OC[C@H]2[C@@H](O)c2ccc(O[C@@H]3O[C@H](CO)[C@@H](O)[C@H](O)[C@H]3O)c(OC)c2)ccc1O | > 50 | 103.3 | 98.2 | > 10 | > 10 | > 10 | > 10 |
| COc1cc(C[C@H]2C(=O)OC[C@@H]2C(=O)c2ccc(O[C@@H]3O[C@H](CO)[C@@H](O)[C@H](O)[C@H]3O)c(OC)c2)ccc1O | > 50 | 122.1 | 101 | > 10 | > 10 | > 10 | > 10 |
| COc1cc([C@H](O)[C@@H]2COC(=O)[C@H]2Cc2ccc(O[C@@H]3O[C@H](CO)[C@@H](O)[C@H](O)[C@H]3O)c(OC)c2)ccc1O | > 50 | 104.3 | 102 | > 10 | > 10 | > 10 | > 10 |
| O=C(O)/C=C/c1ccc(O)cc1 [COUMARIC ACID] | > 50 | 129.2 | 198 | 10 | > 10 | > 10 | > 10 |
| COc1cc(/C=C/C(=O)O)ccc1O [FERULATE] | > 50 | 110.7 | 95 | > 10 | > 10 | > 10 | > 10 |
| CCCCC/C=C/C(=O)CCc1ccc(O)c(OC)c1 [SHOGAOL] | – | 165.7 | 115 | – | – | – | – |
